Measured values taken from ChEMBL document CHEMBL1144397, “Structure-based design: synthesis and biological evaluation of a series of novel cycloamide-derived HIV-1 protease inhibitors” (J Med Chem, 2005).

How the values were obtained:
[1] = system: MT2; experiment: (§1) Compound tested for the inhibition of HIV-induced cytopathogenicity in MT-2 cells; type: functional, cell-based; details: Homo sapiens
In short: (§2)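 MT-2 cells (2 × 10^3/well) infected with 100 TCID50s of HIV-1LAI in presence of various agent concentrations; 37 °C for 7 days. Viability read by MTT (7.5 mg/mL in PBS), 2 h at 37 °C, formazan dissolved in acidified 2-propanol with 4% Triton X-100, OD 570 nm. IC50/IC75 from inhibition of cytopathogenicity; duplicate assays, mean of two or three.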

[2] = system: MT2; experiment: as §1; type: functional; details: Homo sapiens; in short: as §2
[3] = molecular target: Human immunodeficiency virus type 1 protease (Human immunodeficiency virus 1, UniProt Q72874); experiment: Inhibitory activity against human immunodeficiency virus 1 protease

| SMILES | IC50 [1] [nM] | IC75 [2] [nM] | Ki [3] [nM] |
| --- | --- | --- | --- |
| CC(C)(C)NC(=O)[C@@H]1C[C@@H]2CCCC[C@@H]2CN1C[C@@H](O)[C@H](Cc1ccccc1)NC(=O)[C@H](CC(N)=O)NC(=O)c1ccc2ccccc2n1 | 12 | 47 | – |
| CC(C)CN(C[C@@H](O)[C@H](Cc1ccccc1)NC(=O)O[C@H]1CCOC1)S(=O)(=O)c1ccc(N)cc1 | 28 | 79 | – |
| C=CCCCCC(NC(=O)c1cccc(O)c1OCCC=C)C(O)CN(CC(C)C)S(=O)(=O)c1ccc2c(c1)OCO2 (configuration not stated) | – | – | 20 |
| COc1ccc(S(=O)(=O)N(CC(C)C)CC(O)C2CCCCCCCOc3c(O)cccc3C(=O)N2)cc1 (configuration not stated) | – | – | 1 |
| CC(C)CN(CC(O)C1CCCCCCCCOc2c(O)cccc2C(=O)N1)S(=O)(=O)c1ccc2c(c1)OCO2 (configuration not stated) | > 1000 | > 1000 | 3 |
| C=CCCCCC(NC(=O)c1cccc(O)c1OCC=C)C(O)CN(CC(C)C)S(=O)(=O)c1ccc(OC)cc1 (configuration not stated) | – | – | 12 |
| C=CCCCCC(NC(=O)c1cccc(O)c1OCCC=C)C(O)CN(CC(C)C)S(=O)(=O)c1ccc(OC)cc1 (configuration not stated) | > 1000 | > 1000 | 2 |
| COc1ccc(S(=O)(=O)N(CC(C)C)CC(O)C2CCCCCCCCOc3c(O)cccc3C(=O)N2)cc1 (configuration not stated) | 300 | 740 | 0.7 |
| COc1ccc(S(=O)(=O)N(CC(C)C)CC(O)C2CCCCCCCCCOc3c(O)cccc3C(=O)N2)cc1 (configuration not stated) | 560 | > 1000 | 2 |
| CCCCCCCC(NC(=O)c1cccc(O)c1O)C(O)CN(CC(C)C)S(=O)(=O)c1ccc(OC)cc1 (configuration not stated) | – | – | 270 |
| C=CCCCCC(NC(=O)c1cccc(O)c1OCCCC=C)C(O)CN(CC(C)C)S(=O)(=O)c1ccc(OC)cc1 (configuration not stated) | – | – | 9 |
| COc1ccc(S(=O)(=O)N(CC(C)C)CC(O)C2CCCC/C=C\COc3c(O)cccc3C(=O)N2)cc1 (configuration not stated) | – | – | 2 |
